Published values collected from several papers.
Protocols differ between the studies behind these lines.
Cell line: A549
Read-out: cell growth or viability

CCNC(=O)Nc1nc2cc(-c3ccc4ncn(Cc5ccccc5)c(=O)c4c3)ccc2s1 — IC50 (MTT; 72 h): 11 µM
CC(C)[C@@H]1NC(=O)[C@@H](CCCNC(=N)N)NC(=O)[C@H]([C@@H](C)O)NC(=O)[C@@H](CN)NC(=O)[C@H](Cc2ccccc2)NC(=O)[C@@H](Cc2ccccc2)NC1=O — IC50 (ATP luminescence): 79.8 µM
NNc1nc2c(Cl)cc(Cl)cc2c(=O)n1-c1ccc(Cl)cc1 — IC50 (MTT; 48 h): 25.9 µM
OC1CCN(c2ccc(/C=N/NC(=S)NCc3ccc(Cl)cc3)cc2)CC1 — IC50 (MTT; 24 h): 1.46 µM
CCCNC(=S)N/N=C/c1cccc2cc3ccccc3nc12 — IC50 (MTT; 48 h): > 50 µM
O=C1/C(=C/c2ccc3ccccc3c2O)NC(=S)N1c1ccccc1 — IC50 (MTT): 5.2 µg/mL
COc1cccc(NC(=O)Nc2nc3cc(-c4ccc5ncn(CCN6CCOCC6)c(=O)c5c4)ccc3s2)c1 — IC50 (MTT; 72 h): 1.14 µM
CCCCn1cnc2ccc(-c3ccc(NC(=O)NC(C)(C)C)nc3)cc2c1=O — IC50 (CCK-8; 72 h): > 10 µM
O=C(O)c1ccc(NCc2ccc(Cl)cc2)cc1 — IC50 (resazurin; 72 h): > 100 µM
CCCCn1cnc2ccc(-c3ccc(NC(=O)C4CCCCC4)nc3)cc2c1=O — IC50 (CCK-8; 72 h): 1.28 µM
Cc1sc2c(c1C)C(c1ccc(Cl)cc1)=N[C@@H](CC(=O)NCCCCNC(=O)COc1cccc3c1C(=O)N(C1CCC(=O)NC1=O)C3=O)c1nnc(C)n1-2 (some centres unmarked) — IC50 (CCK-8; 72 h): > 10 µM
O=C(Nc1ccc(C(F)(F)F)cc1)Nc1nc2cc(-c3ccc4ncn(CCN5CCOCC5)c(=O)c4c3)ccc2s1 — IC50 (MTT; 72 h): 2.01 µM
CCCCC(=O)Nc1ccc(-c2ccc3ncn(CCF)c(=O)c3c2)cn1 — IC50 (CCK-8; 72 h): > 10 µM
COc1cccc(CNc2ccc(C(=O)O)cc2)c1OC — IC50 (resazurin; 72 h): > 100 µM
COc1cc(C=NNC(=O)c2cc(-c3ccccc3)n(-c3ccc(S(N)(=O)=O)cc3)n2)cc(OC)c1OC — IC50 (fluorescence; 48 h): 18.8 µM
COC(=O)c1cc(C(C)=NNc2nc(-c3cccc4cc[nH]c34)cs2)ccc1O — IC50 (MTT; 96 h): 92.3 µM
CCCCn1cnc2ccc(-c3ccc(NC(=O)c4ccccc4)nc3)cc2c1=O — IC50 (CCK-8; 72 h): > 10 µM
Cc1ccc(CNC(=S)N/N=C/c2ccc(N3CCC(O)CC3)cc2)cc1 — IC50 (MTT; 24 h): 3.28 µM
O=C(Nc1nc2cc(-c3ccc4ncn(Cc5ccccc5)c(=O)c4c3)ccc2s1)NC1CCCCC1 — IC50 (MTT; 72 h): 12.2 µM
CCCCC(=O)Nc1ccc(-c2ccc3ncn(CCC)c(=O)c3c2)cc1 — IC50 (CCK-8; 72 h): > 10 µM
C/C(=N\C(=O)/N=C(\C)c1c(O)c2ccccc2oc1=O)c1c(O)c2ccccc2oc1=O — IC50 (MTT; 48 h): 19.7 µM
COc1ccc(Cn2cnc3ccc(-c4ccc(NC(=O)c5ccccc5)nc4)cc3c2=O)cc1 — IC50 (CCK-8; 72 h): > 10 µM
O=C(NO)Nc1nc2c(Cl)cc(Cl)cc2c(=O)n1-c1ccccc1 — IC50 (MTT; 48 h): 45.1 µM
